# Measurements taken from paper PMC11261775 (eBioMedicine, 2024).
# pKd: −log10 of the molar value.
# Experiments:
# [1] = test system: prostate cancer cells (C4-2, CWR22Rv1, PC-3, DU145); assay: Cell viability assay, AR-positive and AR-negative prostate cancer cells; type: cell-based; settings: 48 h treatment
# Summary of the method: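 Cells were seeded in 96-well plates in multiple wells and allowed to adhere. They were then exposed for 48 h to graded concentrations of test compound, nano vehicle (Se nanoparticles without peptide) or free peptide. CCK-8 reagent was added for 2 h, then absorbance was read at 450 nm. Data were normalised to the untreated group and given as mean ± SD.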
# p300 = p300 (Homo sapiens, UniProt Q09472); assay: Immunoblotting of p300 degradation in prostate cancer cells; type: cell-based; settings: for p300 degradation in prostate cancer cells: immunoblot, 24 h
# Chain of p300 (Q09472 whole entry): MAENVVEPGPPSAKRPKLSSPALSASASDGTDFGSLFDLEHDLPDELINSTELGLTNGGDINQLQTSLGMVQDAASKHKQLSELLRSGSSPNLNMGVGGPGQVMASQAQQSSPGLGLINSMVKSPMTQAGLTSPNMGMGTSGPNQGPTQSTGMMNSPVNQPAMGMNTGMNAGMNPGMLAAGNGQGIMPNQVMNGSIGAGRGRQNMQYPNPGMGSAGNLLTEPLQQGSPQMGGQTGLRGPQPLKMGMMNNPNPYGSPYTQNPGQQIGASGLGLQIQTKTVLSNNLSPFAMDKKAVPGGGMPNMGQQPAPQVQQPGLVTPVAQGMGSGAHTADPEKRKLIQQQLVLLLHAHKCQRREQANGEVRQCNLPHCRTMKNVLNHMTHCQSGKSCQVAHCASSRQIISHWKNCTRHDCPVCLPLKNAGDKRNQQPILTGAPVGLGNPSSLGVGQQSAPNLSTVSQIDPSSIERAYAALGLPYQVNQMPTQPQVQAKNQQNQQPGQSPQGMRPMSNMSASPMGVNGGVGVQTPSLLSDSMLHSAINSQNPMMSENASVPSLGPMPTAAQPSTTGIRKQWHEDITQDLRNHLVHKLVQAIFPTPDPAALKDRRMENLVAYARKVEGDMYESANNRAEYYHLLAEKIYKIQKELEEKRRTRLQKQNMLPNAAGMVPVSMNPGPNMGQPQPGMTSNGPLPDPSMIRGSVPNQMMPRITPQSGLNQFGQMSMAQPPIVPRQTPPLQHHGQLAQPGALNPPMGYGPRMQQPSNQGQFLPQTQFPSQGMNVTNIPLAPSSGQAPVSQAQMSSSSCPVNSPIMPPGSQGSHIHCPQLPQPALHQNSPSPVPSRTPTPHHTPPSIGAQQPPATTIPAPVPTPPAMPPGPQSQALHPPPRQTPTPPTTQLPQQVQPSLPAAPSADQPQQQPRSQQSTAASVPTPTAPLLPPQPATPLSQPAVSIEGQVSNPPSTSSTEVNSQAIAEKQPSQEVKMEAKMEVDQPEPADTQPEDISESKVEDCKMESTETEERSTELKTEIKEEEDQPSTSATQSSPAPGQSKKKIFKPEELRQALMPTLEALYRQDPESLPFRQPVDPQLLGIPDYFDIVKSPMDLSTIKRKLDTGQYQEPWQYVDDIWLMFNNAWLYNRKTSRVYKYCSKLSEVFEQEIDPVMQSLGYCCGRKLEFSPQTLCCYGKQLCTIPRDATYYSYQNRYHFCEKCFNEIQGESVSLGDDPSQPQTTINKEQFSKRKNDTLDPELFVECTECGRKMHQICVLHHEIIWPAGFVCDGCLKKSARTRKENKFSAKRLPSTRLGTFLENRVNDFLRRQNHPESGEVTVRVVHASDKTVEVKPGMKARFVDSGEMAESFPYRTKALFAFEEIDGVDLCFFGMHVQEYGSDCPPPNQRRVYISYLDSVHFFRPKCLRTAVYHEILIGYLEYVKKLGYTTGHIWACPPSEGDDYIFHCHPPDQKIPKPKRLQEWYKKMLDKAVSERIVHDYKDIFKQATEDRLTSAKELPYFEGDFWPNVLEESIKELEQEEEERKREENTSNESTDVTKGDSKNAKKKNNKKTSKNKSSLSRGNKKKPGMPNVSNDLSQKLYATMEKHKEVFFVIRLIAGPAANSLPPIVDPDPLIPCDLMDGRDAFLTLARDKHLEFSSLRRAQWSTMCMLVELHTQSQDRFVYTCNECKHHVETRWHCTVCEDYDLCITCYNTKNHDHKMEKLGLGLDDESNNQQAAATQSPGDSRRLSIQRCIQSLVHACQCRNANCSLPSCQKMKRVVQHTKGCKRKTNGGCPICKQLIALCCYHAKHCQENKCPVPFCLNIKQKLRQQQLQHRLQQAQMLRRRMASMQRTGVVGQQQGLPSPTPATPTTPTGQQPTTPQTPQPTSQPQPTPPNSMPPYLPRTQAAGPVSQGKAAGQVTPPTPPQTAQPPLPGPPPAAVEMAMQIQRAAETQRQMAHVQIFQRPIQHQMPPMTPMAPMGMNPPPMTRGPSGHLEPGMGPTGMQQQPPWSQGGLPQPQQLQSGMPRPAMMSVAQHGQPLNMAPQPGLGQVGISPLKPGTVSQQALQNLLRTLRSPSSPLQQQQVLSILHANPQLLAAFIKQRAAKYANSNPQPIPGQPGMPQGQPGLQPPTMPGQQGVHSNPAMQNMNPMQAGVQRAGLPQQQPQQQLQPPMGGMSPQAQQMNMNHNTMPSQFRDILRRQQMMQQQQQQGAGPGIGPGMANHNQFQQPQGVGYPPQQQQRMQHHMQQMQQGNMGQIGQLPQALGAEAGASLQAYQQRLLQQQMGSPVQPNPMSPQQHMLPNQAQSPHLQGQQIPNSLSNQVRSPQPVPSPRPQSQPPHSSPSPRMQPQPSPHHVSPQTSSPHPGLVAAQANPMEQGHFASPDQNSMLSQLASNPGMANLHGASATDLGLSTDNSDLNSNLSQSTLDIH
# Summary of the method: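 AR-positive and AR-negative prostate cancer cells were exposed for 24 h to a range of concentrations of the test compound (Se-nanoparticle-loaded peptide PROTAC). Cells were PBS-washed three times before harvest and lysates were immunoblotted for p300. Secondary antibody was applied for 1 h at room temperature, with 3 × 5 min TBST washes. Detection was by ECL chemiluminescence.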
# CBP = CBP (Homo sapiens, UniProt Q92793); assay: Immunoblotting of CBP in prostate cancer cells; type: cell-based; settings: immunoblot
# Summary of the method: (§1)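 Drug treatment lasted 24 h unless otherwise stated. Cells were PBS-washed, lysed, and lysates spun at 13,000×g for 15 min at 4 °C, then BCA-quantified and boiled 5 min. Equal protein was run on 6–10% Tris-glycine SDS-PAGE and transferred to PVDF. Membranes were blocked 1 h in 5% milk, incubated with primary antibody (in 3% BSA/TBST) overnight at 4 °C, then secondary antibody 1 h at room temperature. Detection was by ECL.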
# p53 = assay: Immunoblotting of p53 and downstream proteins; type: cell-based; settings: C4-2 and CWR22Rv1 cells, 1μM
# Summary of the method: as §1
# prostate cancer cells [2] = assay: Cell internalization by confocal microscopy and flow cytometer; type: cell-based; settings: 500 nM rhodamine-labeled drug
# Summary of the method: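 C4-2 cells were incubated with 500 nM rhodamine-labelled test compound, and nuclei were stained with DAPI. Imaging was by confocal microscopy, with identical excitation wavelength and detector gain for all images.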
# prostate cancer cells [3] = assay: Wound healing and transwell invasion assays; type: cell-based; settings: wound healing 24 h and 48 h; transwell 36 h
# Summary of the method: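 For wound healing, confluent PC3 and DU145 monolayers were scratched with a 200 μl tip and rinsed with PBS. Test compound was added in serum-free medium, and wounds were photographed at 24 h and 48 h.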
# PC-3 xenografts = assay: PC-3 xenograft mouse model; type: in vivo, BALB/c nude mice
# Summary of the method: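 Twenty-five male 4-week-old BALB/c nude mice were randomised into 5 groups of 5 and received 8 × 10⁶ PC-3 cells s.c. into the right shoulder. Dosing began once tumours reached about 200 mm³, about 3 weeks later. Mice received PBS, peptide control, nano vehicle, test compound or a reference inhibitor at 5 mg/kg i.p. every other day for 18 days. Volume was calculated as length × width²/2. Tumours and organs went to H&E, Ki-67 and TUNEL staining. Mean ± SD, t-test.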
# [4] = molecular target: p300/MDM2 binding in 293T cells (Homo sapiens, UniProt Q00987+Q09472); assay: Co-immunoprecipitation of p300 and MDM2; type: cell-based; settings: 293T cells transfected with HA-p300 or Flag-MDM2
# Chain of p300/MDM2 binding in 293T cells (Q09472 whole entry): as above
# Chain of p300/MDM2 binding in 293T cells (Q00987 whole entry): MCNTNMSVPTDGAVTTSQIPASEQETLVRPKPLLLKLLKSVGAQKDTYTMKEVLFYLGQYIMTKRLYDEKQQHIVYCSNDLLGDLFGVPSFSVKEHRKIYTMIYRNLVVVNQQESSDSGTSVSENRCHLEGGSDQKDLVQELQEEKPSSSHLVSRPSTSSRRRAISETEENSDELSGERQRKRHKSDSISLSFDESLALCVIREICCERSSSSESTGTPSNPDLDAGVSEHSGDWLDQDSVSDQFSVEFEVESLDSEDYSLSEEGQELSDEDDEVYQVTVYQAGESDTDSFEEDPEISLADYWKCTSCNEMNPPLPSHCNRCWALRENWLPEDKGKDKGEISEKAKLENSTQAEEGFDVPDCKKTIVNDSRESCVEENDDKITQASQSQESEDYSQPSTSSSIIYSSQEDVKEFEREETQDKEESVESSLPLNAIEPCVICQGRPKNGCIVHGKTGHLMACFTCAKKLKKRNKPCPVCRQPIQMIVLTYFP
# Summary of the method: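 293T cells were transfected with HA-p300 or Flag-MDM2 plasmids. They were lysed 15 min on ice in IP buffer with protease and phosphatase inhibitors, then spun at 13,000×g for 15 min at 4 °C. Supernatants were incubated with anti-HA agarose beads for 12 h at 4 °C, with or without test compound. Beads were washed, boiled 5 min in loading buffer and analysed by Western blot.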
# CWR22Rv1 xenografts = assay: CWR22Rv1 xenograft mouse model; type: in vivo, BALB/c nude mice
# Summary of the method: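 Thirty-five male 4-week-old BALB/c nude mice were randomised into 7 groups of 5. Each received 6 × 10⁶ 22Rv1 cells mixed 1:1 with Matrigel, injected s.c. into the right shoulder. After tumours formed, dosing was i.p. every other day for 21 days, with reference agents also at 5 mg/kg. Volume was calculated as length × width²/2. Tumours went to H&E or IHC, scored as intensity (0–3) × positive-cell percentage grade (1–4).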
# [5] = test system: prostate cancer cells (PC-3, DU145, C4-2, CWR22Rv1); assay: Colony formation assay; type: cell-based; settings: 20 days treatment
# Summary of the method: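 Cells were plated in 6-well plates and allowed to attach for 48 h. They were then treated with graded concentrations of test compound for 20 days. Wells were PBS-washed, fixed 30 min in 4% paraformaldehyde and stained 30 min with 0.1% crystal violet. Colonies were counted from images.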
# C4-2 and PC-3 cells = assay: Apoptosis detection by flow cytometry; type: cell-based, human; settings: high concentrations, 24 h
# Summary of the method: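 Cells were plated at 3 × 10⁵ cells/ml in 6-well plates. Treatment ran 24 h with test compound alongside untreated, nano vehicle and free peptide controls. Cells were harvested, stained with an apoptosis detection kit per its protocol and analysed on a FACSCalibur flow cytometer.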
# NE1.3 and H660 cells = assay: Apoptosis detection by flow cytometry; type: cell-based; settings: 24 h
# Summary of the method: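 NE1.3 cells were grown in medium with 10% androgen-removed FBS. H660 cells were grown in RPMI 1640 with 5% FBS, insulin, transferrin, selenite, hydrocortisone, β-estradiol and 4 mM final L-glutamine. Cells were seeded at 3 × 10⁵ cells/ml in 6-well plates and exposed for 24 h to test compound, untreated, nano vehicle or peptide controls. They were processed with an apoptosis detection kit per protocol and analysed on a FACSCalibur flow cytometer.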
# [6] = Biodistribution by fluorescence imaging; type: in vivo, mice; settings: rhodamine-labeled drug, i.p., PC-3 xenograft models, 0-72 h
# Summary of the method: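 Tumour-bearing mice received rhodamine B-labelled test compound i.p., with injections timed to give exposures of 0, 12, 24, 48 and 72 h. Mice were then euthanised. Heart, liver, spleen, lungs and kidneys were excised and imaged at once on a small-animal in vivo fluorescence system. Distribution was scored by fluorescence intensity.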
# [7] = molecular target: rhodamine-labeled peptide p300 PROTAC drug; assay: fluorescence polarisation
substance,measurement,setting,value
CPWIWDGDNKDDNSTDGGGSGGGTSFEQFWAWLWP [free peptide control],Toxicity in prostate cancer cells (cell viability),[1],no toxicity
CPWIWDGDNKDDNSTDGGGSGGGTSFEQFWAWLWP [p300 PROTAC drug],Concentration eliminating the p300 protein,p300; different prostate cancer cell lines,under 1 μM
same,p300 degradation in prostate cancer cells,p300,effectively degraded p300
same,Reduction of CBP in prostate cancer cells,CBP,notably weaker compared to its effect on p300
same,Protein level of p53 and downstream proteins,p53,effectively increased the protein level of p53 and its downstream proteins
same,Cell internalization,prostate cancer cells [2],internalization of the p300 PROTAC drug in a time-dependent manner
same,Migration and invasion,prostate cancer cells [3],effectively inhibit the migration and invasion
same,Effect on PC-3 tumor growth,"PC-3 xenografts; 5 mg/kg i.p. every 2 days for 18 days, n = 5 per group",significant efficacy in vivo
same,"Efficacy relative to I-CBP112, PC-3 model","PC-3 xenografts; same dose, 5 mg/kg",better efficacy compared to small molecular p300/CBP inhibitor I-CBP112 at the same dose
same,Binding of p300 to MDM2 in presence of drug,[4],significantly enhanced
same,Effect on CWR22Rv1 tumor growth,"CWR22Rv1 xenografts; 5 mg/kg i.p. every other day for 21 days, n = 5 per group",significant efficacy in vivo
same,"IHC of CWR22Rv1 tumors (p300, AR, Ki-67, TUNEL)","CWR22Rv1 xenografts; 5 mg/kg i.p., n = 5","effectively degraded the p300, AR and Ki-67, and effectively induced the increase of tumor apoptosis"
same,"Efficacy relative to comparator drugs, CWR22Rv1 model",CWR22Rv1 xenografts; all at 5 mg/kg i.p. every other day,"better efficacy compared with I-CBP112, dCBP-1, and JQAD1"
same,Colony formation,[5],effectively inhibited colony formation
same,"Apoptosis induction, AR-positive and AR-negative cell lines",C4-2 and PC-3 cells,effectively induced apoptosis
same,"Apoptosis induction, NEPC cells",NE1.3 and H660 cells,effectively induced apoptosis
same,Biodistribution,[6],accumulated within the tumor
JQAD1 [reference compound],p300 degradation in prostate cancer cells,p300,poor performance
MDM2 N-terminal domain (domain or fragment),pKd,[7],6.99
p300 CH1 domain (domain or fragment),pKd,[7],7.11
